The values below come from ChEMBL document CHEMBL1134952, “Dual NK(1) antagonists--serotonin reuptake inhibitors as potential antidepressants. Part 2: SAR and activity of benzyloxyphenethyl piperazine derivatives” (Bioorg Med Chem Lett, 2002).

Activity calls are given as the source filed them. The rule behind the calls is not given here.

Test [1] addresses T1, Substance-P receptor (Homo sapiens, UniProt P25103). The test can be described thus: Binding affinity against human Tachykinin receptor 1 expressed in CHO cells using [3H]-substance P as the radioligand. The format is cell-based.
Test [2] addresses Sodium-dependent serotonin transporter (Rattus norvegicus, UniProt P31652). Kind of test: Binding affinity against Serotonin transporter in rat cerebral cortex using [3H]paroxetine binding assay. It counts as tissue-based. The method, boiled down:
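Rat cerebral cortex membranes, […] protein, incubated 120 min at 25 °C in 50 mM Tris–HCl pH 7.4 with 2 mM MgCl2 and 0.05 nM radioligand. Nonspecific binding taken as the residual binding with excess imipramine present.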

The next test has as its system Gerbillinae. Kind of test: Dose required to decrease by 45% the duration of the foot-tapping, indicating efficacious central blockade of NK1 receptors. The format is functional.
The test system of test [3] is Cavia porcellus. The test can be described thus: Oral dose required attenuate by 99% the duration of vocalizations in the isolation-induced guinea pig pup by vocalization test. The format is functional.
The test system of a further test is Rattus norvegicus. The test can be described thus: Intraperitoneal dose required to increase extracellular 5-HT levels to 250% in the frontal cortex of freely moving rats by using intracerebral microdialysis. It counts as functional.
Test [4] deals with Cavia porcellus. Kind of test: Oral dose required attenuate by 50% the duration of vocalizations in the isolation-induced guinea pig pup by vocalization test. The format is functional.
Test [5] deals with T1, Substance-P receptor. Kind of test: Binding affinity against human Tachykinin receptor 1 expressed in CHO cells using [3H]-substance P as the radioligand; less than 50% inhibition at 10e-5 M. It counts as cell-based.

Sequence of Sodium-dependent serotonin transporter (P31652 whole entry): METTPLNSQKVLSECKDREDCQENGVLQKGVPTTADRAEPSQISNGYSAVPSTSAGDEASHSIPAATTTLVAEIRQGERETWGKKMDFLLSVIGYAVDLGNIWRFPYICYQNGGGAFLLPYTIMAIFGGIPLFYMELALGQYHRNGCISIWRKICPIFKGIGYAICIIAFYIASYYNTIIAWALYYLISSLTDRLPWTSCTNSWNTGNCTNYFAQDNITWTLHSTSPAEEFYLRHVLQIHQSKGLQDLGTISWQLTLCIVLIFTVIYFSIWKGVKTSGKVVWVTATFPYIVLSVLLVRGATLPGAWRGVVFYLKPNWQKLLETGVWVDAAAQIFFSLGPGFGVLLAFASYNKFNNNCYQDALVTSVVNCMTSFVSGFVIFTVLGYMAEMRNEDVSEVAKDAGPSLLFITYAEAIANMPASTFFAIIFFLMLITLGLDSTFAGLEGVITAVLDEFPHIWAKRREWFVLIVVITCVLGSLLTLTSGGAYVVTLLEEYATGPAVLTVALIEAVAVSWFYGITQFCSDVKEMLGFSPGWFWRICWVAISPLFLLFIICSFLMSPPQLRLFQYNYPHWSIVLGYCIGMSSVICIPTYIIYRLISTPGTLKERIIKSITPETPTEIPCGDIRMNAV
T1 sequence (P25103 whole entry): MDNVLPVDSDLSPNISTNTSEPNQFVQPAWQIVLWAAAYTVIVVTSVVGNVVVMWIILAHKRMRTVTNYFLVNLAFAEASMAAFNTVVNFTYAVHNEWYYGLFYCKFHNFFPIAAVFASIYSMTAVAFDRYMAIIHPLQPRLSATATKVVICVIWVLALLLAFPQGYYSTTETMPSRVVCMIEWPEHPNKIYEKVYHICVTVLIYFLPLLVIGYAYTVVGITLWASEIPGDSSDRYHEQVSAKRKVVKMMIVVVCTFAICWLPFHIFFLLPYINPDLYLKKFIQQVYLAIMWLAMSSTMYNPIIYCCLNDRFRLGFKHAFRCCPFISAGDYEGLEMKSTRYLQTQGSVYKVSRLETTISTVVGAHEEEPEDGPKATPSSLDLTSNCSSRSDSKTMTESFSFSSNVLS

As to `Fc1cc(F)cc(COCC(c2ccccc2)N2CCNCC2)c1` (configuration not stated), the half-maximal inhibitory concentration (IC50) is 200 nM at Substance-P receptor [1] and 0.794 nM in test [2].
On to `Clc1cc(Cl)cc(COC[C@H](c2ccccc2)N2CCNCC2)c1`, for which the IC50 was 3.16 nM at Substance-P receptor [1] and 2.51 nM in test [2].
As for `Brc1cc(Br)cc(COC[C@@H](c2ccccc2)N2CCNCC2)c1`, the 50% inhibitory concentration (IC50) on Substance-P receptor [1] is 12.6 nM; in test [2], 31.6 nM.
For the molecule `CC(C)c1cccc(C(COCc2cc(C(F)(F)F)cc(C(F)(F)F)c2)N2CCNCC2)c1` (configuration not stated), the IC50 on Substance-P receptor [1] was 39.8 nM; in test [2], 316 nM.
Turning to `Fc1ccccc1C(COCc1cc(C(F)(F)F)cc(C(F)(F)F)c1)N1CCNCC1` (configuration not stated), the IC50 is 5.01 nM at Substance-P receptor [1] and 200 nM in test [2].
With `Clc1cc(Cl)cc(COC[C@@H](c2ccccc2)N2CCNCC2)c1`, the half-maximal inhibitory concentration (IC50) at Substance-P receptor [1] is 25.1 nM; in test [2] it was 12.6 nM.
For `COc1c(Br)cc(Br)cc1COCC(c1ccccc1)N1CCNCC1` (configuration not stated), the half-maximal inhibitory concentration (IC50) on Substance-P receptor [1] is 7.94 nM; in test [2], 6.31 nM.
With `COc1ccc(C(COCc2cc(C(F)(F)F)cc(C(F)(F)F)c2)N2CCNCC2)cc1` (configuration not stated), the values for the IC50 (on Substance-P receptor [1]; in test [2]) were 50.1 nM and 100 nM, respectively.
As for `Fc1ccc(C(COCc2cc(C(F)(F)F)cc(C(F)(F)F)c2)N2CCNCC2)cc1` (configuration not stated), the IC50 was 100 nM at Substance-P receptor [1] and 158 nM in test [2].
With `COc1cccc(C(COCc2cc(C(F)(F)F)cc(C(F)(F)F)c2)N2CCNCC2)c1` (configuration not stated), the half-maximal inhibitory concentration (IC50) on Substance-P receptor [1] was 1 nM; in test [2] it was 200 nM.
With `Cc1cc(C)cc(COCC(c2ccccc2)N2CCNCC2)c1` (configuration not stated), the concentration for half-maximal inhibition (IC50) on Substance-P receptor [1] is 25.1 nM.
Take `CC(C)(C)c1cc(COCC(c2ccccc2)N2CCNCC2)cc(C(C)(C)C)c1` (configuration not stated): the concentration for half-maximal inhibition (IC50) in test [2] was 1000 nM.
`Clc1cccc(COCC(c2ccccc2)N2CCNCC2)c1` (configuration not stated): the results for the half-inhibitory concentration (IC50) (on Substance-P receptor [1]; in test [2]) were 398 nM and 7.94 nM, respectively.
On to `FC(F)(F)c1cc(COCC(c2ccc(Cl)c(Cl)c2)N2CCNCC2)cc(C(F)(F)F)c1` (configuration not stated), for which the IC50 was 5.01 nM at Substance-P receptor [1] and 200 nM in test [2].
Regarding `Fc1cccc(C(COCc2cc(C(F)(F)F)cc(C(F)(F)F)c2)N2CCNCC2)c1F` (configuration not stated), the IC50 at Substance-P receptor [1] is 3.16 nM; in test [2], 316 nM.
The matching figures for `COc1ccccc1C(COCc1cc(C(F)(F)F)cc(C(F)(F)F)c1)N1CCNCC1` (configuration not stated): 6.31 nM and 251 nM.
Consider `FC(F)(F)c1cc(COCC(c2ccccc2)N2CCNCC2)cc(C(F)(F)F)c1` (configuration not stated), for which the IC50 at Substance-P receptor [1] is 5.01 nM; in test [2] it was 251 nM.
`FC(F)(F)c1cc(COCC(c2ccccc2Cl)N2CCNCC2)cc(C(F)(F)F)c1` (configuration not stated): the half-inhibitory concentration (IC50) on Substance-P receptor [1] is 1.58 nM; in test [2], 200 nM.
In the case of `Brc1cc(Br)cc(COC[C@H](c2ccccc2)N2CCNCC2)c1`, the IC50 at Substance-P receptor [1] was 3.16 nM; in test [2], 10 nM. Further, the Dose in the test with Gerbillinae turned out to be 3.2e-05 M/kg; in the test with Cavia porcellus [3], 3.5e-05 M/kg; in the test with Rattus norvegicus, 3.2e-05 M/kg; in the test on Cavia porcellus [4], 1e-05 M/kg.
Turning to `CNCCC(Oc1ccc(C(F)(F)F)cc1)c1ccccc1` (configuration not stated), the “Log IC50” value at Substance-P receptor [5] is “inactive”.
With `FC(F)(F)c1cc(COCC(c2cccc(Cl)c2)N2CCNCC2)cc(C(F)(F)F)c1` (configuration not stated), the half-inhibitory concentration (IC50) was 1.58 nM at Substance-P receptor [1] and 251 nM in test [2].
Take `Fc1cc(COCC(c2ccccc2)N2CCNCC2)cc(C(F)(F)F)c1` (configuration not stated): the figures for the concentration for half-maximal inhibition (IC50) (on Substance-P receptor [1]; in test [2]) were 12.6 nM and 15.8 nM, respectively.
With `Brc1cc(I)cc(COCC(c2ccccc2)N2CCNCC2)c1` (configuration not stated), the half-maximal inhibitory concentration (IC50) is 1.26 nM at Substance-P receptor [1] and 25.1 nM in test [2].

A word on the IC50: it is the concentration needed to halve the response being measured. Higher therefore signals lower potency.
